# The source made the active and inactive calls. No cut-off for these calls is given here.
# Legend:
# HeLa [1] = assay: Antiproliferative activity against human HeLa cells after 24 hrs by cell titer 96 aqueous non-radioactive cell proliferation assay; assay type: functional, cell-based
# Summary of the method: (§1)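 Cells kept in high-glucose DMEM with 10% FBS and 1% penicillin/streptomycin at 37°C, 5% CO2. They were exposed for 24 h to compound in serum-free DMEM, with final EtOH ≤0.1% (ethanol stocks made fresh). Viability was read by MTS absorbance against vehicle-treated controls; n=4 per group.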
# [2] = Toxicity in athymic nude mouse xenografted with human HeLa cells assessed as effect on respiration at 40 ug, administered intra-tumorally every day for 14 days; settings: in vivo, other, 336 h
# [3] = Toxicity in athymic nude mouse xenografted with human HeLa cells assessed as effect on mobility at 40 ug, administered intra-tumorally every day for 14 days; settings: in vivo, other, 336 h
# [4] = molecular target: Transient receptor potential cation channel subfamily V member 1 (Homo sapiens) (UniProt Q8NER1); assay: Agonist activity at TRPV1 (unknown origin) expressed in CHO cells assessed as increase in calcium influx by Calcium 6 dye-based FLIPR assay; assay type: cell-based
# Sequence of Transient receptor potential cation channel subfamily V member 1 (Homo sapiens) (Q8NER1 whole entry): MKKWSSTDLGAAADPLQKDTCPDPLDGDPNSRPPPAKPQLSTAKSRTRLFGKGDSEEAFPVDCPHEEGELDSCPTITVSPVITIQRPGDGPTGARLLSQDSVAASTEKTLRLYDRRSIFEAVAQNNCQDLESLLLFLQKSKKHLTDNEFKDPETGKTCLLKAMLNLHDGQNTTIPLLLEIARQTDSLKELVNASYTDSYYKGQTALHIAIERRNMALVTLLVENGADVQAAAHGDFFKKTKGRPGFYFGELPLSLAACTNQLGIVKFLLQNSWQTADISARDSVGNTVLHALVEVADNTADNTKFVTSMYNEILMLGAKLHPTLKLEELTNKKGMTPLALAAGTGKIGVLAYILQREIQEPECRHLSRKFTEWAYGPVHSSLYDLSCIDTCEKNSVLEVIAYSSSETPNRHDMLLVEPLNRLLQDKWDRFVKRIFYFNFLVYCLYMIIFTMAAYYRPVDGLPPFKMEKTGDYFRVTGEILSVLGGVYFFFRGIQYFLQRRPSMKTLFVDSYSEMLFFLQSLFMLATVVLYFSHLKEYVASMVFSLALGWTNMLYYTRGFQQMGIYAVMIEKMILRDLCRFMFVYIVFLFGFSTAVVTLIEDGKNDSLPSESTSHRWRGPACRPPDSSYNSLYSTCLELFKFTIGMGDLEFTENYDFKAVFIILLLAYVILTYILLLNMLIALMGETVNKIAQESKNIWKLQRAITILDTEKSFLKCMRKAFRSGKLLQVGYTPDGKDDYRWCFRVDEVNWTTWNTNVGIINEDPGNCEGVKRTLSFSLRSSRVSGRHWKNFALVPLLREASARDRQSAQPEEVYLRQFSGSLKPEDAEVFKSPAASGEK
# Summary of the method: (§2)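 CHO cells stably overexpressing TRPV1, grown at 37°C in 5% CO2. 9x10³ cells per well, loaded with Calcium 6 dye for 2 h. Dose-response curves were run, then compounds at 1 μM were compared with 100 nM capsaicin as the positive control and 1 μM CPZ as the negative control. Calcium influx was read as the change in fluorescence at 535 nm; n=3 per group.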
# PC-3 = assay: Antiproliferative activity against human PC3 cells after 24 hrs by cell titer 96 aqueous non-radioactive cell proliferation assay; assay type: functional, cell-based; settings: PC-3, 24 h; summary of the method: as §1
# [5] = Toxicity in athymic nude mouse xenografted with human HeLa cells assessed as effect on adjacent non-malignant tissues at 40 ug, administered intra-tumorally every day for 14 days; settings: in vivo, other, 336 h
# MDA-MB-231 = assay: Antiproliferative activity against human MDA231 cells after 24 hrs by cell titer 96 aqueous non-radioactive cell proliferation assay; assay type: functional, cell-based; settings: MDA-MB-231, 24 h; summary of the method: as §1
# [6] = Toxicity in athymic nude mouse xenografted with human HeLa cells assessed as decrease in body weight at 40 ug, administered intra-tumorally every day for 14 days; settings: in vivo, other, 336 h
# [7] = Toxicity in athymic nude mouse xenografted with human HeLa cells assessed as effect on motor functions at 40 ug, administered intra-tumorally every day for 14 days; settings: in vivo, other, 336 h
# HeLa [8] = assay: Antitumor activity against human HeLa cells xenografted in athymic nude mouse assessed as tumor volume at 40 ug, administered intra-tumorally every day for 14 days (reference value: 562 mm3); assay type: functional
# NCI-H460 = assay: Antiproliferative activity against human NCI-H460 cells after 24 hrs by cell titer 96 aqueous non-radioactive cell proliferation assay; assay type: functional, cell-based; settings: NCI-H460, 24 h; summary of the method: as §1
# HSC-3 = assay: Antiproliferative activity against human HSC3 cells after 24 hrs by cell titer 96 aqueous non-radioactive cell proliferation assay; assay type: functional, cell-based; settings: HSC-3, 24 h; summary of the method: as §1
# [9] = Toxicity in athymic nude mouse xenografted with human HeLa cells assessed as effect on neurological function at 40 ug, administered intra-tumorally every day for 14 days; settings: in vivo, other, 336 h
# [10] = molecular target: Transient receptor potential cation channel subfamily V member 1 (Homo sapiens) (UniProt Q8NER1); assay: Antagonist activity at TRPV1 (unknown origin) expressed in CHO cells assessed as inhibition of capsaicin-induced increase in calcium influx at 1 uM pretreated before 100 nM capsaicin addition by Calcium 6 dye-based FLIPR assay; assay type: cell-based
# Summary of the method: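 CHO-TRPV1 cells, 9x10³ per well, loaded with Calcium 6 dye for 2 h. Cells were pretreated with 1 μM compound, then challenged with 100 nM capsaicin. TRPV1 inhibition was judged from the change in fluorescence at 535 nm.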
# [11] = molecular target: Transient receptor potential cation channel subfamily V member 1 (Homo sapiens) (UniProt Q8NER1); assay: Agonist activity at TRPV1 (unknown origin) expressed in CHO cells assessed as increase in calcium influx at 1 uM by Calcium 6 dye-based FLIPR assay; assay type: cell-based; summary of the method: as §2
# HeLa [12] = assay: Potency index, ratio of capsazepine IC50 to compound IC50 for antiproliferative activity against human HeLa cells; assay type: functional
IC50 (HeLa [1]) [µM],SMILES,also measured
> 100,COc1ccc2c(c1)CCCN(C(=S)NCCc1ccc(Cl)cc1)C2,
< 10,Oc1cc2c(cc1O)CN(C(=S)NCCc1ccc(Cl)cc1)CC2,Activity [2]: Non-Toxic; Activity [3]: Non-Toxic; Activity [4]: Dose-dependent effect; IC50 (PC-3): 13 µM; Activity [5]: Non-Toxic; IC50 (MDA-MB-231): 5 µM; Activity [6]: Non-Toxic; Activity [7]: Non-Toxic; Activity (HeLa [8]): 351 mm3; IC50 (NCI-H460): 23 µM; IC50 (HSC-3): 20 µM; Activity [9]: Non-Toxic
< 5,Oc1cc2c(cc1O)C(c1ccccc1)N(C(=S)NCCc1ccc(Cl)cc1)CC2 (configuration not stated),
85,Oc1cc2c(cc1O)CN(C(=S)NCCc1ccc(Cl)cc1)C2,
50,Oc1ccc2c(c1)CN(C(=S)NCCc1ccc(Cl)cc1)CCC2,
15,O=C(NCCc1ccc(Cl)cc1)N1CCc2cc(O)c(O)cc2C1,
25,Oc1cc2c(cc1O)CN(C(=S)NCCc1ccccc1)CC2,
> 100,Oc1cc2c(cc1O)CN(C(=S)NCc1ccccc1)CC2,
35,CC(C)C1c2cc(O)c(O)cc2CCN1C(=S)NCc1ccccc1 (configuration not stated),
> 100,COc1ccc(CCNC(=S)N2CCc3cc(O)c(O)cc3C2)cc1,
65,Oc1ccc2c(c1)CCCN(C(=S)NCCc1ccc(Cl)cc1)C2,
55,CC(C)C1c2cc(O)c(O)cc2CCN1C(=S)NCCc1ccc(Cl)cc1 (configuration not stated),
67,CC(C)C1c2cc(O)c(O)cc2CCN1C(=S)NCCc1ccccc1 (configuration not stated),
17,Oc1cc2c(cc1O)C(c1ccccc1)N(C(=S)NCCc1ccc(F)cc1)CC2 (configuration not stated),
> 100,COc1cc2c(cc1OC)CN(C(=S)NCCc1ccc(Cl)cc1)CC2,
25,Oc1cc2c(cc1O)CN(C(=S)NCCc1ccc(F)cc1)CC2,

IC50 (HeLa [1]) [µM],SMILES,also measured
25,Oc1cc2c(cc1O)C(c1ccccc1)N(C(=S)NCCc1ccccc1)CC2 (configuration not stated),
> 30,CN(CCc1ccc(O)c(O)c1)C(=O)NCCc1ccc(Cl)cc1,
30,Oc1cc2c(cc1O)CN(C(=S)NCCc1ccc(Cl)cc1Cl)CC2,
< 5,Oc1cc2c(cc1O)C(c1ccccc1)N(C(=S)NCc1ccccc1)CC2 (configuration not stated),Activity [2]: Non-Toxic; Activity [3]: Non-Toxic; IC50 (PC-3): 2.5 µM; Activity [5]: Non-Toxic; inhibition [10]: inactive; IC50 (MDA-MB-231): 32 µM; Activity [6]: Non-Toxic; Activity [7]: Non-Toxic; Activity (HeLa [8]): 283 mm3; Activity [11]: inactive; IC50 (NCI-H460): 42 µM; Ratio IC50 (HeLa [12]): 6; IC50 (HSC-3): 2 µM; Activity [9]: Non-Toxic
> 30,COc1ccc(CN(C)C(=O)NCCc2ccc(Cl)cc2)cc1OC,
24,COc1ccc(CCNC(=S)N2CCc3cc(O)c(O)cc3C2c2ccccc2)cc1 (configuration not stated),
30,CN(CCc1ccc(O)c(O)c1)C(=S)NCCc1ccc(Cl)cc1,
28,CC(C)C1c2cc(O)c(O)cc2CCN1C(=S)NCCc1ccc(F)cc1 (configuration not stated),
> 100,COc1cc2c(cc1OC)CN(C(=O)NCCc1ccc(Cl)cc1)CC2,
30,CN(Cc1ccc(O)c(O)c1)C(=O)NCCc1ccc(Cl)cc1,
> 100,COc1ccc2c(c1)CN(C(=S)NCCc1ccc(Cl)cc1)CCC2,
20,Oc1cc2c(cc1O)C(c1ccccc1)N(C(=S)NCCc1ccc(Cl)cc1Cl)CC2 (configuration not stated),
46,CC(C)C1c2cc(O)c(O)cc2CCN1C(=S)NCCc1ccc(Cl)cc1Cl (configuration not stated),
30,Oc1cc2c(cc1O)CN(C(=S)NCCc1ccc(Cl)cc1)CCC2 [CAPSAZEPINE],
> 100,CN(Cc1ccc(O)c(O)c1)C(=S)NCCc1ccc(Cl)cc1,
